Reference: ChEMBL document CHEMBL3091313, “Amino acids derived benzoxazepines: design, synthesis and antitumor activity” (Bioorg Med Chem Lett, 2013)

Tests used:
MCF7 [1] = assay: Antiproliferative activity against human MCF7 cells after 24 hrs by MTT assay; format: functional, cell-based; details: MCF7, 24 h
How it was run: (§1)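 MCF-7 (ER+ve) and MDA-MB-231 (ER-ve) breast cancer cells were exposed to compound or vehicle. Viability was read by MTT and expressed as % cell death versus vehicle, with 4-hydroxytamoxifen as positive control. IC50 came from three independent experiments, each in triplicate.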

MDA-MB-231 [2] = assay: Antiproliferative activity against human MDA-MB-231 cells after 24 hrs by MTT assay; format: functional, cell-based; details: MDA-MB-231, 24 h; how it was run: as §1
HEK293 = assay: Cytotoxicity against HEK293 cells after 24 hrs by MTT assay; format: cell-based; details: Homo sapiens, HEK293, 72 h; in the assay text read “after 72 hrs” for “after 24 hrs”
[3] = Safety index, ratio of IC50 for HEK293 cells to IC50 for human MCF7 cells; format: toxicity, cell-based; details: HEK293 cells versus MCF7 cells, read-out: Ratio IC50
How it was run: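 Cell death was assessed by MTT assay after 72 h exposure. The ratio was calculated as the HEK-293 IC50 divided by the MCF-7 EC50.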

MCF7 [4] = assay: Antiproliferative activity against human MCF7 cells after 72 hrs by MTT assay; format: functional, cell-based; details: MCF7, 72 h; how it was run: as §1
MDA-MB-231 [5] = assay: Antiproliferative activity against human MDA-MB-231 cells after 48 hrs by MTT assay; format: functional, cell-based; details: MDA-MB-231, 48 h; how it was run: as §1
MDA-MB-231 [6] = assay: Antiproliferative activity against human MDA-MB-231 cells after 72 hrs by MTT assay; format: functional, cell-based; details: MDA-MB-231, 72 h; how it was run: as §1
MCF7 [7] = assay: Antiproliferative activity against human MCF7 cells after 48 hrs by MTT assay; format: functional, cell-based; details: MCF7, 48 h; how it was run: as §1

COc1ccc2c(c1)CN(S(=O)(=O)c1ccc(C)cc1)[C@@H](CC(C)C)CO2
IC50 (MCF7 [1]): > 20 µM
IC50 (MDA-MB-231 [2]): > 20 µM

COc1ccc(C[C@H]2COc3ccccc3CN2Cc2ccc(OCCN3CCCCCC3)cc2)cc1
IC50 (MCF7 [1]): > 20 µM
IC50 (MDA-MB-231 [2]): > 20 µM

COc1ccc(C[C@H]2COc3ccccc3CN2)cc1
IC50 (MCF7 [1]): > 20 µM
IC50 (MDA-MB-231 [2]): > 20 µM

COc1cccc2c1OC[C@H](Cc1ccc(OCCN3CCOCC3)cc1)N(S(=O)(=O)c1ccc(C)cc1)C2
IC50 (MCF7 [1]): > 20 µM
IC50 (MDA-MB-231 [2]): > 20 µM

COc1ccc2c(c1)CN(S(=O)(=O)c1ccc(C)cc1)[C@@H](Cc1c[nH]c3ccccc13)CO2
IC50 (MCF7 [1]): > 20 µM
IC50 (MDA-MB-231 [2]): > 20 µM

COc1ccc(C[C@H]2COc3ccccc3CN2Cc2ccc(OCCN(C)C)cc2)cc1
IC50 (MCF7 [1]): > 20 µM
IC50 (MDA-MB-231 [2]): > 20 µM

COc1ccc(C[C@H]2COc3ccccc3CN2Cc2ccc(O)cc2)cc1
IC50 (MCF7 [1]): 10.3 µM
IC50 (MDA-MB-231 [2]): 13.2 µM

CCN(CC)CCOc1ccc(CN2Cc3ccccc3OC[C@@H]2Cc2ccc(OC)cc2)cc1
IC50 (MCF7 [1]): 14.5 µM
IC50 (MDA-MB-231 [2]): 18.6 µM

Cc1ccc(S(=O)(=O)N2Cc3ccccc3OCC2Cc2ccc(O)cc2)cc1 (stereo not drawn)
IC50 (HEK293): 30 µM
selectivity ratio [3]: 3
IC50 (MCF7 [4]): 10 µM

COc1cccc2c1OC[C@H](Cc1ccc(OCCN3CCCCCC3)cc1)N(S(=O)(=O)c1ccc(C)cc1)C2
IC50 (MCF7 [1]): > 20 µM
IC50 (MDA-MB-231 [2]): > 20 µM

COc1ccc(C[C@H]2COc3ccccc3CN2Cc2ccc(OCCN3CCCCC3)cc2)cc1
IC50 (MCF7 [1]): > 20 µM
IC50 (MDA-MB-231 [2]): > 20 µM

COc1ccc(C[C@H]2COc3ccccc3CN2Cc2ccc(OCCN3CCCC3)cc2)cc1
IC50 (MCF7 [1]): 12.5 µM
IC50 (MDA-MB-231 [2]): 15.7 µM

COc1ccc(C[C@H]2COc3ccccc3CN2C(=O)OC(C)(C)C)cc1
IC50 (MCF7 [1]): > 20 µM
IC50 (MDA-MB-231 [2]): > 20 µM

COc1cccc2c1OC[C@H](Cc1ccc(OCCN(C)C)cc1)N(S(=O)(=O)c1ccc(C)cc1)C2
IC50 (MCF7 [1]): > 20 µM
IC50 (MDA-MB-231 [2]): > 20 µM

CCC(=C(c1ccc(O)cc1)c1ccc(OCCN(C)C)cc1)c1ccccc1
IC50 (MCF7 [1]): 7.2 µM
IC50 (MDA-MB-231 [2]): 10.4 µM

COc1ccc2c(c1)OC[C@H](Cc1ccc(O)cc1)N(S(=O)(=O)c1ccc(C)cc1)C2
IC50 (MCF7 [1]): > 20 µM
IC50 (MDA-MB-231 [2]): > 20 µM

COc1cccc2c1OC[C@H](Cc1ccc(OCCN3CCCC3)cc1)N(S(=O)(=O)c1ccc(C)cc1)C2
IC50 (MCF7 [1]): > 20 µM
IC50 (MDA-MB-231 [2]): > 20 µM

CCN(CC)CCOc1ccc(C[C@H]2COc3c(cccc3OC)CN2S(=O)(=O)c2ccc(C)cc2)cc1
IC50 (MCF7 [1]): > 20 µM
IC50 (MDA-MB-231 [2]): > 20 µM

Cc1ccc(S(=O)(=O)N2Cc3ccccc3OC[C@@H]2Cc2ccc(OCCN3CCCCC3)cc2)cc1
IC50 (MDA-MB-231 [5]): 5.12 µM
IC50 (MCF7 [1]): 9.62 µM
IC50 (MDA-MB-231 [2]): 10.2 µM
IC50 (MDA-MB-231 [6]): 4.2 µM
IC50 (MCF7 [7]): 4.31 µM
IC50 (MCF7 [4]): 3.23 µM
